Measurements pooled from the literature.
Each line is one published result; the experiments were not run side by side. pIC50: −log10 of the molar value. Values after ≈ are worked out from the molar mass of the structure shown.

SMILES	tested on	assay	test system	conditions	quantity	value
CCCCCCCCCCCCCCCC(=O)N(C)[C@H](CO)C(=O)N[C@H](C)C(=O)NCC(=O)N(C)[C@@H]1C(=O)N[C@@H](C)C(=O)N[C@H](C(=O)O)Cc2ccc(O)c(c2)-c2cc1ccc2O	Latilactobacillus sakei	microbial growth	–	–	MIC	> 128 µg/mL
CCCCCCC/C=C/C(=O)N1C(=O)/C(=C(\O)CCCC)C(=O)C1CC(C)C (stereo not shown)	Burkholderia cepacia	microbial growth	ATCC25416	–	MIC	> 200 µg/mL
O=C(Oc1ccc(I)cc1)[c-]1cccc1.[Fe+2].c1cc[cH-]c1	MCF-10A	cell growth or viability, MTT	–	72 h	pIC50	5.15
CC(C)CCC[C@@H](C)[C@H]1CC[C@H]2[C@@H]3CCC4=CC(=O)CC[C@]4(C)[C@H]3CC[C@]12C	Leishmania mexicana	parasite growth	–	48 h, promastigote	pIC50	4.09
Cc1ccc(Cl)c(Nc2ccccc2C(=O)O)c1Cl	human PBMC	cell migration	–	10 µM	inhibition	100%
CCCCCCC/C=C/C(=O)N1C(=O)/C(=C(/C)O)C(=O)C1Cc1ccc(O)cc1 (stereo not shown)	Burkholderia cepacia	microbial growth	ATCC25416	–	MIC	> 200 µg/mL
C=C(CCC=C(C)C)[C@H]1CC[C@H]2[C@@H]3CC=C4C[C@@H](O)CC[C@]4(C)[C@H]3CC[C@]12C	Leishmania mexicana	parasite growth	–	48 h, promastigote	pIC50	< 3.58
CCCCCCC/C=C/C(=O)N1C(=O)/C(=C(/C)O)C(=O)C1CCCCN (stereo not shown)	Burkholderia cepacia	microbial growth	ATCC25416	–	MIC	> 200 µg/mL
CCC1(c2ccc(N)cc2)CCC(=O)NC1=O (stereo not shown)	MCF-10A	cell growth or viability, CCK-8	–	48 h	pIC50	< 4.30
C[C@]12CCC(=O)C(O)=C1CC[C@@H]1[C@@H]2CC[C@]2(C)C(=O)CC[C@@H]12	CAL-27	cell growth or viability	–	72 h	pIC50	< 4.70
CN[C@@H]1[C@H](O)[C@H](NC)[C@H]2O[C@@]3(O)C(=O)C[C@@H](C)O[C@H]3O[C@@H]2[C@H]1O	Burkholderia cepacia	microbial growth, broth dilution	ATCC25416	–	MIC	50 µg/mL (≈ 150 µM)
CN(c1ccccc1)S(=O)(=O)c1cc(C(=O)NCc2ccco2)ccc1Cl	human PBMC	cell migration	–	10 µM	inhibition	82%
COc1cc2c3c(n(CCCNCCO)c(=O)c2cc1OC)-c1cc2c(cc1C3=O)OCO2	SN12C	cell growth or viability	–	–	GI50	< 0.01 µM
